Data on 1 molecule can be found in ChEMBL document CHEMBL4152262, “Design, synthesis and evaluation of novel multi-target-directed ligands for treatment of Alzheimer's disease based on coumarin and lipoic acid scaffolds” (Eur J Med Chem, 2018).

Structures are written as SMILES. The source made the active and inactive calls. The rule behind the calls is not given here.

In test [1] the test system is PC-12. Nature of the test: Inhibition of H2O2-induced ROS generation in rat PC12 cells assessed as intracellular ROS level at 10 uM preincubated for 6 hrs followed by H2O2 addition measured after 18 hrs by DCFH-DA staining based fluorimetric method relative to control. The format is functional. More on the design: scale not given: the % may be the effect or the level left. Summed up: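 PC12 cells at 1×10^4/well in RPMI with 10% FBS and penicillin/streptomycin, 24 h at 37 °C, 5% CO2. Test samples (1, 5, 10, 50 µM; ≤0.5% DMSO) for 6 h, PBS wash, then H2O2 150 µM for 18 h. Loaded with 10 µM DCFH-DA for 30 min at 37 °C in the dark, washed twice. DCF fluorescence read at ex 485/em 528 nm as % of untreated control. Three independent experiments, mean ± SEM.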

For another test, the system named is SH-SY5Y. Nature of the test: Neuroprotection against H2O2-induced cell death in human SH-SY5Y cells assessed as cell viability at 10 uM preincubated for 3 hrs followed by H2O2 addition measured after 24 hrs by MTT assay relative to control. The format is functional. The settings on record: read-out: Activity. Summed up:
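SH-SY5Y cells grown in DMEM with 10% FBS, 1% L-glutamine and antibiotics, 5×10^3/well. Compound (10 or 50 µM) for 3 h before 250 µM H2O2, then 24 h incubation. MTT read at 570 nm after DMSO solubilization. Viability as blank-corrected % of untreated control; three independent experiments, mean ± SEM.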
(Tetrazolium assays rely on reduction of a dye to a coloured formazan, in cell work by metabolically active cells.)

The nature of test [2]: Metal chelating activity assessed as compound-Cu2+ complex formation at 20 uM after 30 mins by UV-visible spectrophotometric analysis. An outline of the steps:
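Compound (final 20 µM in methanol) mixed with metal salt (CuCl2, FeSO4, ZnCl2, AlCl3, MgCl2 or CaCl2, final 20 µM in methanol). After 30 min at room temperature, UV spectra recorded from 200 to 500 nm in 1-cm quartz cells on a dual-beam spectrophotometer.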

The subject of test [3] is PC-12. Nature of the test: Neuroprotection against H2O2-induced cell death in rat PC12 cells assessed as cell viability at 20 uM preincubated for 3 hrs followed by H2O2 stimulation measured after 2 hrs by MTT assay (reference value: 25.2 to 41.8%). The format is functional. The settings on record: read-out: Activity.
Test [4] concerns PC-12. Nature of the test: Neuroprotection against H2O2-induced cell death in rat PC12 cells assessed as cell viability at 0.1 uM preincubated for 3 hrs followed by H2O2 stimulation measured after 2 hrs by MTT assay (reference value: 25.2 to 41.8%). The format is functional. The settings on record: read-out: Activity.
Test [5] addresses Amyloid-beta precursor protein (Homo sapiens) (UniProt P05067). Nature of the test: Inhibition of amyloid beta (1 to 42) (unknown origin) self-induced aggregation at 100 uM incubated for 48 hrs by thioflavin-T fluorescence assay relative to control.
For test [6], the target named is Acetylcholinesterase (Homo sapiens) (UniProt P22303). Nature of the test: Potency index, ratio of compound effect to donepezil effect for inhibition of recombinant human AChE-induced amyloid beta (1 to 42) aggregation at 100 uM. Summed up:
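Prefibrillated Aβ1-42 (prepared 72 h at 37 °C in PBS/1% ammonium hydroxide) was coincubated with human recombinant AChE (0.01 u/mL) in 0.05 M KP buffer pH 7.4, 37 °C, 48 h, with or without compound or donepezil at 100 µM. ThT added; fluorescence read at ex 448/em 490 nm. % inhibition from intensities with vs without inhibitor; three experiments.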

The target in test [7] is Amyloid-beta precursor protein (Homo sapiens) (UniProt P05067). Nature of the test: Potency index, ratio of compound effect to donepezil effect for inhibition of amyloid beta (1 to 42) (unknown origin) self-induced aggregation at 100 uM.
Amyloid-beta precursor protein (Homo sapiens), sequence (P05067 whole entry): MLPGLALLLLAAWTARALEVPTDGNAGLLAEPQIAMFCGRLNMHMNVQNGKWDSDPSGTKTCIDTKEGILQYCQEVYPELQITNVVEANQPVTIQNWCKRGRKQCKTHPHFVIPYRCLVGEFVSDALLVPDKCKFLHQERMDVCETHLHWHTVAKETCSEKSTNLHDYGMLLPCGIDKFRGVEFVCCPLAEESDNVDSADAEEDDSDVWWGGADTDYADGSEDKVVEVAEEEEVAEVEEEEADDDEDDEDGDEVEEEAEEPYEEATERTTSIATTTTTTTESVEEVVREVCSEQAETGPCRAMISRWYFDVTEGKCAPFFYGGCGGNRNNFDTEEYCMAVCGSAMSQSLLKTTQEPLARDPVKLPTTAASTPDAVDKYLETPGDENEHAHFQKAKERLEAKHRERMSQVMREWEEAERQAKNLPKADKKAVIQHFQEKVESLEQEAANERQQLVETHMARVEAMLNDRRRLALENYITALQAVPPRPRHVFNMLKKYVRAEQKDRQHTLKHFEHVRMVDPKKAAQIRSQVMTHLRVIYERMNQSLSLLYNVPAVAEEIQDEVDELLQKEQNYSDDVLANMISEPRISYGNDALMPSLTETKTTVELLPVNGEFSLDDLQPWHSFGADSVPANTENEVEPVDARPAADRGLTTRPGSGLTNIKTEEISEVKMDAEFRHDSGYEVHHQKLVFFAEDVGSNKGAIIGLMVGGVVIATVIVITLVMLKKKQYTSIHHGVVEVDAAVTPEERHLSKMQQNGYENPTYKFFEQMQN

Acetylcholinesterase (Homo sapiens), sequence (P22303 whole entry): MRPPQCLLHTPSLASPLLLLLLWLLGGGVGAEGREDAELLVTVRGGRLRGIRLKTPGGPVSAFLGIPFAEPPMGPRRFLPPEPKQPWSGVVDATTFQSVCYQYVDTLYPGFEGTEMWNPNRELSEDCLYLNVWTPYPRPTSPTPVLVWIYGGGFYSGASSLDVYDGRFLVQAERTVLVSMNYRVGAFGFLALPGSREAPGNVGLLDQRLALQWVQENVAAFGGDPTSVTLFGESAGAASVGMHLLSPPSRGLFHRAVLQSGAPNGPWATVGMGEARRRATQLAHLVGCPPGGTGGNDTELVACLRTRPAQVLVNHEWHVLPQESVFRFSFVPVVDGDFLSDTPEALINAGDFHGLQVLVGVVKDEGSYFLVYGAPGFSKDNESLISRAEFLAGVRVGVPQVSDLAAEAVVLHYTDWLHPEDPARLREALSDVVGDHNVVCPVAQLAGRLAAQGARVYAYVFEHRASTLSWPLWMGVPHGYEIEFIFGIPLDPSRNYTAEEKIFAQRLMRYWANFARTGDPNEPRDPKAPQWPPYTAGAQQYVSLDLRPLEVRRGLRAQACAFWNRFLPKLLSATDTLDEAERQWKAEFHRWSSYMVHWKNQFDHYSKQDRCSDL

For orientation: inhibition means the share of the control response that was lost under treatment. As for `COc1ccc(-c2cc3ccc(OCCCn4cc(CNC(=O)CCCCC5CCSS5)nn4)cc3oc2=O)cc1OC` (stereo not drawn), the Activity in the test on PC-12 [1] is given as 43.04%. Further, in the test with SH-SY5Y, the viability at 10 µM amounted to 64%. Also, the result in test [2] was Active. Also, the viability at 20 µM in the test with PC-12 [3] came out at 45.6%. For the same molecule, in the test with PC-12 [4], the viability at 0.1 µM was found to be 36.4%. Also, in test [5], the inhibition stood at 51.2%. For the same molecule, the Ratio in test [6] and in test [7] was 2 throughout.
